According to article PMC4838516 (ChemMedChem, 2016):
Where two headings read alike, the source gives them in different places.

How the values were obtained:
KSHV Pr = KSHV Pr (Human herpesvirus 8 type P, UniProt Q2HRB6); test: Dose-response kinetic assay of KSHV Pr with fluorogenic P6R substrate; assay type: biochemical; settings: read-out: KSHV Pr IC50
Summary of the method: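 Manual kinetic dose-response assay on KSHV Pr with the P6R substrate Ac-Pro-Val-Tyr-tBG-Leu-Gln-Ala-(rhodamine110)-dPro, read in a plate reader at ex/em 485/530 nm. IC50 was taken from dose-response curves of enzymatic activity; reported values are means.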

HCMV Pr = HCMV Pr (Human cytomegalovirus, UniProt P16753); test: Dose-response kinetic assay of HCMV Pr with ACC tetrapeptide substrate; assay type: biochemical; settings: read-out: HCMV Pr IC50; --- = No quantifiable inhibition
Sequence of HCMV Pr (P16753 1-256): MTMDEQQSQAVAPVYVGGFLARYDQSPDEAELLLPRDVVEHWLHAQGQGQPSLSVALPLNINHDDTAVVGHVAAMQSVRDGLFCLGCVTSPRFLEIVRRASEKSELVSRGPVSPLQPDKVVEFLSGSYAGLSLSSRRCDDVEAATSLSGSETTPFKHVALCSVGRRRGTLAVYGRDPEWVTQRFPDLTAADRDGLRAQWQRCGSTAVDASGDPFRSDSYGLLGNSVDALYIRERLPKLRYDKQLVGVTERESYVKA
Summary of the method: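 Manual kinetic fluorescence assay on HCMV Pr using the tetrapeptide Ac-tBG-tBG-Asn(NMe2)-Ala carrying an ACC fluorophore, with ex/em 380/460 nm. Activity was followed over a dilution series of test compound to determine the IC50.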

Sequence of KSHV Pr (Q2HRB6 1-230): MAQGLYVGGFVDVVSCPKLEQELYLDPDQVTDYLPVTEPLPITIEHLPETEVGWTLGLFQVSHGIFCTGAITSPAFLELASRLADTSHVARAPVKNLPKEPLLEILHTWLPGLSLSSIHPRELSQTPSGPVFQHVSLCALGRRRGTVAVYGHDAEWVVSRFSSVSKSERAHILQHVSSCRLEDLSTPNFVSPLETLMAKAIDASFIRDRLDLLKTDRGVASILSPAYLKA

In the case of `Nc1nc(-c2ccccc2)cs1` [Fragment 20], the IC50 (KSHV Pr) is reported as greater than 1000 µM, the IC50 (KSHV Pr; P6R rhodamine110 substrate) is reported as greater than 500 µM and the IC50 (HCMV Pr) is reported as greater than 500 µM.
